The values below come from ChEMBL document CHEMBL4513216, “Probing the Open Global Health Chemical Diversity Library for Multistage-Active Starting Points for Next-Generation Antimalarials” (ACS Infect Dis, 2020).

A short description of the data set: Toxicity liver stage against HepG2, at 10uM. It counts as cell-based. More on the design: test concentration 10 uM, cell line HepG2-A16-CD81EGFP. Particulars: human, HepG2-A16-CD81EGFP cells; read-out: INHIBITION
In a few lines:
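Uninfected HepG2-A16-CD81EGFP cells, 3 × 10^3 per well, 1536-well, plated on prespotted compound at 10 μM final, parasite-free screening media added to match infected plates; puromycin 10 μM positive, DMSO 0.5% negative; run in parallel with 48 h PbLuc assay at 37 °C, 5% CO2; viability by CellTiter-Glo luminescence, normalized to controls.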
With `Fc1ccc(Sc2ccccc2CNC2=NCCN2)cc1`, the cytotoxicity at 10 µM worked out at 18.9%.

Consider `CCc1ccc(S(=O)(=O)NCC2CCN(c3cnccn3)CC2)s1`, for which the cytotoxicity at 10 µM was 7.69%. The figure for `CC(C)Nc1nc2c(c(NC3CC3)n1)CN(C(=O)Cc1ccsc1)CC2` is 10.4%; for `COCCN1C[C@H]2CCN(c3ncccn3)CC[C@H]2S1(=O)=O` it is -2.2%; for `O=C(Nc1ccc(Cl)cn1)c1nn(C2CCS(=O)(=O)C2)c2c1CCCC2` (centres undefined) it is 1.61%.

On to `CC(C)c1ccc(OCn2ccc(C(=O)N3CCCC3)n2)cc1`, for which the cytotoxicity at 10 µM was found to be 12.7%. As to `Cc1cc(CN2CCc3nc(-c4ccncc4)nc(O)c3CC2)c(C)s1`, the cytotoxicity at 10 µM came out at 3.27%.

For `CCn1ccc(-c2cc(NCCCOc3ccccc3C)nc(C)n2)n1`, the cytotoxicity at 10 µM was -5.28%. The figure for `CCc1c(C)nc2cc(C3CCN(CCc4ccccc4)C3)nn2c1O` (centres undefined) is -20.1%. For `CN(C)S(=O)(=O)N1CCCC(c2cccc(Cc3ccc(Cl)cc3)n2)C1` (centres undefined), the cytotoxicity at 10 µM worked out at 56%. With `O=C1NCCCCC1SCc1coc(-c2ccc(F)cc2)n1` (centres undefined) the figure was 47.5%; with `Cc1cnn(C2CN(C(C)c3nc(-c4ccccc4)no3)C2)c1` (centres undefined), -2.21%. The figure for `Clc1cccc(C(NCc2ncc[nH]2)c2ccccn2)c1` (centres undefined) is 0.863%; for `CCN1CC(CN(C)c2cc(C)nc(N)n2)Oc2ccccc21` (centres undefined) it is 38.8%; for `CCn1nc(C)cc1C(=O)OCCNc1ncnc2ccccc12` it is 61.8%. Consider `CC(C)C(C)(C#N)NC(=O)CN1CCCN(Cc2ccccc2F)CC1` (centres undefined), for which the cytotoxicity at 10 µM was -5.84%. The figure for `COC(=O)C(C)(C)NC(=O)C1CC(=O)N(C2CC2)C1` (centres undefined) is -139%; for `Cc1ccccc1-c1noc(-c2ccc(N(C)C3CCOCC3)nc2)n1` it is 2.65%; for `Cc1nn2cc(CCNC(=O)c3cc(C(C)C)nn3C)nc2s1` it is 34.9%.

For `Cc1nc(N2CCC3(CCCN(CC4CC4)C3=O)C2)c2sccc2n1` (centres undefined), the cytotoxicity at 10 µM was determined as 42%. With `CCCOc1ccccc1CCCNc1ncnc2oc(C)nc12` the figure was 22.4%; with `Cc1cc(C2CCC2)nc(N2CCN(Cc3nccn3C)CC2)n1`, -6.86%. The figure for `CC(C)Cc1nc(CN2CCc3onc(-c4cccc(F)c4)c3C2)no1` is 2.3%. With `CC(C)Oc1ccc(CN2CCCC(N3CCOCC3)C2)cc1CO` (centres undefined) the figure was 1.48%; with `CSC(C)Cc1c(-c2ccccc2)ncn1CCCNc1cccnc1` (centres undefined), 15.1%. For the compound `CNc1nc(C)cc(NC2CCCN(C3Cc4ccccc4C3)C2)n1` (centres undefined), the cytotoxicity at 10 µM turned out to be 12.5%.

Take `Clc1cccc(C2CCN(c3ncnc4c3CCNC4)C2)c1` (centres undefined): the cytotoxicity at 10 µM came to 50%. Regarding `Cc1nc(CCN2CCC(Oc3ccccc3F)CC2)c(C)s1`, the cytotoxicity at 10 µM is 7.08%. The figure for `Cc1ccc2c(c1)c(CNC(=O)C1CC(=O)N(CCN(C)C)C1)nn2C` (centres undefined) is 1.66%; for `Cc1csc2ncnc(N3CCC(Cn4cc(C(C)(C)N)nn4)CC3)c12` it is 25.5%; for `CN(C)S(=O)(=O)N1CCCC(c2cccc(Cc3ccccc3)n2)C1` (centres undefined) it is 20.5%. The figure for `COc1ccc(C2=CCN(C(=O)CN(CC(N)=O)C(C)C)CC2)cc1` is 23.3%; for `CC(NC(=O)NCc1cc(Br)cs1)c1ccccn1` (centres undefined) it is -17.6%; for `COc1cccc(CN2CCN(c3ccc4nncn4n3)C(C)C2)c1` (centres undefined) it is 38.3%. The figure for `CCCN1CCC(c2nc3ccc(-c4cccc(OC)c4)cn3n2)CC1` is -113%. Regarding `COCCO[C@H]1CCN(c2cc(OC)ncn2)[C@H]1Cc1cccnc1`, the cytotoxicity at 10 µM was -140%. The figure for `CN1CCC(c2nnc3ccc(C(=O)N4CCCCC4)cn23)C1` (centres undefined) is -167%; for `Cc1cccc(COc2ccc(C(C)N)cc2)c1` (centres undefined) it is -1.79%; for `CN(C)C(=O)N1CC2(CCNCC2)c2cc(Cl)ccc21` it is -69.8%.
